The results in this text go back to ChEMBL document CHEMBL1138356, “Design and synthesis of human immunodeficiency virus entry inhibitors: sulfonamide as an isostere for the alpha-ketoamide group” (J Med Chem, 2007).

Data set [1] relates to Human immunodeficiency virus. The data set can be described thus: Antiviral activity against HIV 584.000058 by viral replication assay. Type of data set: functional, organism-based. The settings on record: Human immunodeficiency virus 1.
Data set [2] deals with Human immunodeficiency virus. The data set is described as follows: Antiviral activity against HIV 584.000039 by viral replication assay. The class given is functional, organism-based. To be noted: Human immunodeficiency virus 1.
Data set [3] deals with Human immunodeficiency virus. The data set can be described thus: Antiviral activity against HIV 584.000088 by viral replication assay. To be noted: Human immunodeficiency virus 1. The class given is functional, organism-based.
Data set [4] in a line: Cytotoxicity against human U87 cells expressing CD4 and CXCR4. Type of data set: cell-based, U-87MG ATCC.
Data set [5] relates to Human immunodeficiency virus. The data set is described as follows: Antiviral activity against HIV 584.000063P1B by viral replication assay. The settings on record: Human immunodeficiency virus 1. Type of data set: functional, organism-based.
The subject of data set [6] is Human immunodeficiency virus. The data set is described as follows: Antiviral activity against HIV 584.000241 by viral replication assay. Type of data set: functional, organism-based. To be noted: Human immunodeficiency virus 1.
The subject of data set [7] is Human immunodeficiency virus. The data set is described as follows: Antiviral activity against HIV 589.000049 by viral replication assay. The class given is functional, organism-based. The settings on record: Human immunodeficiency virus 1.
The subject of data set [8] is Human immunodeficiency virus. The data set is described as follows: Antiviral activity against HIV 584.000016 by viral replication assay. To be noted: Human immunodeficiency virus 1.
In data set [9] the test system is Human immunodeficiency virus. The data set can be described thus: Antiviral activity against HIV 208.000923 by viral replication assay. Type of data set: functional, organism-based. The settings on record: Human immunodeficiency virus 1.
In data set [10] the test system is Human immunodeficiency virus. The data set is described as follows: Antiviral activity against HIV 589.000821 by viral replication assay. Type of data set: functional, organism-based. To be noted: Human immunodeficiency virus 1.
The subject of data set [11] is Human immunodeficiency virus. The data set is described as follows: Antiviral activity against HIV 584.000220 by viral replication assay. Type of data set: functional, organism-based. To be noted: Human immunodeficiency virus 1.
For data set [12], the system named is Human immunodeficiency virus 1. The data set is described as follows: Antiviral activity against HIV1 pseudovirus in U87 cells expressing CD4 and CCR5 after 72 hrs by M33 pseudotyped assay. Type of data set: functional, organism-based, U-87MG ATCC. The settings on record: Human immunodeficiency virus 1, U-87 MG. The method in brief: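 M33 pseudotyped viral attachment assay giving IC50 values. Specificity for HIV was judged by counter-screening against AMLV-pseudotyped virus at concentrations above 100× the M33 IC50.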

Data set [13] concerns Human immunodeficiency virus. The data set is described as follows: Antiviral activity against HIV 589.000033 by viral replication assay. The class given is functional, organism-based. To be noted: Human immunodeficiency virus 1.
Data set [14] relates to Human immunodeficiency virus. The data set is described as follows: Antiviral activity against HIV 584.000030 by viral replication assay. Type of data set: functional, organism-based. To be noted: Human immunodeficiency virus 1.

As to `CC1CN(C(=O)c2ccccc2)CCN1S(=O)(=O)c1c[nH]c2c(-n3ccnn3)nccc12` (racemic), the IC50 in data set [1] was 1400 nM; in [2], 1800 nM; in data set [3], 116 nM; in data set [5], 460 nM; in [6], 8 nM; in data set [7], 46 nM. The IC50 came out at 513 nM in data set [8]; 465 nM in [9]; 330 nM in data set [10]; 2 nM in data set [11]; 54 nM in data set [12]; 492 nM in data set [13]. The same compound yielded an IC50 in data set [14] of 267 nM. The 50% cytotoxic concentration (CC50) in [4] is > 40000 nM.
Turning to `COc1ccnc2[nH]cc(C(=O)C(=O)N3CCN(C(=O)c4ccccc4)C[C@H]3C)c12`, the 50% inhibitory concentration (IC50) in data set [1] was 58 nM; in [2], 400 nM; in data set [3], 14 nM; in [5], 37 nM; in [6] it was 118 nM; in data set [7], 6 nM. Besides, the IC50 in [8] worked out at 40 nM; in data set [9], 1400 nM; in [10], 2800 nM; in data set [11], 4 nM; in data set [12] it was 8 nM; in [13] it was 28 nM. Moreover, in [14], the concentration for half-maximal inhibition (IC50) was found to be 31 nM. Further, the CC50 in data set [4] is > 40000 nM.
With `COc1cccc2[nH]cc(S(=O)(=O)N3CCN(C(=O)c4ccccc4)C[C@H]3C)c12`, the cytotoxic concentration (CC50) in data set [4] is > 40000 nM. The half-inhibitory concentration (IC50) in [12] turned out to be 4200 nM.
Take `C[C@@H]1CN(C(=O)c2ccccc2)CCN1S(=O)(=O)c1c[nH]c2ccc(F)cc12`: the half-maximal cytotoxic concentration (CC50) in [4] was > 40000 nM. The compound also gave an IC50 in data set [12] of 3600 nM.
In the same order, the values of `C[C@@H]1CN(C(=O)c2ccn(C)n2)CCN1S(=O)(=O)c1c[nH]c2ncccc12` are > 40000 nM and 2400 nM.
Turning to `C[C@@H]1CN(S(=O)(=O)c2c[nH]c3ncccc23)CCN1C(=O)c1ccccc1`, the 50% cytotoxic concentration (CC50) in [4] was > 40000 nM. Further, the IC50 in data set [12] is 13000 nM.
In the same order, the values of `C[C@@H]1CN(C(=O)c2csc(N)n2)CCN1S(=O)(=O)c1c[nH]c2ncccc12` are > 40000 nM and 520 nM.
The corresponding values for `C[C@@H]1CN(C(=O)c2ccccc2)CCN1S(=O)(=O)c1c[nH]c2c(-n3nccn3)ncc(F)c12` are > 40000 nM and 620 nM.
